This is an account of results in the array DNA melting data of Ke et al. (doi:10.1101/2024.01.08.574731).

Series [1] can be described thus: folding enthalpy; higher = less favourable; fluorescence melt of hairpins on a sequencing array, two-state fit. To be noted: sodium 0.088 M. The gist of the method: (§1)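 With Cy3 and quencher oligos annealed, library hairpins on a sequenced MiSeq flow cell were imaged for Cy3 fluorescence in 50 mM Na-HEPES pH 8.0, 25 mM NaCl, in 2.5 °C steps up to 60 °C. Melting temperature and folding enthalpy were derived from bootstrapped two-state fits of signals normalised to pre-quench Cy3 and to control constructs. Four replicates were combined by inverse variance, with fitted temperatures raised by 9.35 °C to match UV melts.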

The nature of series [2]: melting temperature; fluorescence melt of hairpins on a sequencing array, two-state fit, raised by 9.35 °C to match UV melts. To be noted: sodium 0.088 M. The method in brief:
as §1

Regarding GGTGTTGGAAACAACACC (((((((....))))))), the folding enthalpy in series [1] was -38.4 kcal/mol. In addition, the Tm in series [2] is 66.5 °C.

Turning to GGTGTTGGAAACAGCACC ((((.((....)).)))), the folding enthalpy in series [1] is -37.1 kcal/mol. The Tm in series [2] was 51.8 °C.

With GGTGTTTCGAAAGAAACC (((..(((....)))))), in series [1], the folding enthalpy is -13.2 kcal/mol. In addition, the Tm in series [2] is 42.5 °C.

As to GGTTAAGGAAACTTAATC (.(((((....))))).), the folding enthalpy in series [1] is -21.7 kcal/mol. For the same sequence, the Tm in series [2] turned out to be 31.7 °C.

As to GGTTACGAAAGTAGTACC ((((((....)))..))), the folding enthalpy in series [1] is -14.8 kcal/mol. Besides, the Tm in series [2] was 34.8 °C.

In the case of GGTTACGAAAGTATCACC ((((((....)))..))), the folding enthalpy in series [1] is -12.5 kcal/mol. Further, the Tm in series [2] stood at 28.2 °C.

Take GGTTAGAAATAACC (((((....))))): the folding enthalpy in series [1] was -16.4 kcal/mol. Moreover, in series [2], the Tm came out at 40 °C.

As to GGTTAGGAAACTAACC ((((((....)))))), the folding enthalpy in series [1] is -35.6 kcal/mol. Besides, the Tm in series [2] was 52.3 °C.

With GGTTAGGGAAACCTAGCC ((.((((....)))).)), the folding enthalpy in series [1] is -27.2 kcal/mol. In addition, the Tm in series [2] is 46.3 °C.

As for GGTTATCGAAAGATACC (((.(((....)))))), the folding enthalpy in series [1] was -25 kcal/mol. The Tm in series [2] was determined as 43.1 °C.

In the case of GGTTATCGAAAGATCACC (((.(((....))).))), the folding enthalpy in series [1] is -30.4 kcal/mol. Further, the Tm in series [2] came to 42.3 °C.

On to GGTTCACGAAAGTGGACC (((.(((....))).))), for which the folding enthalpy in series [1] is -38 kcal/mol. For the same sequence, in series [2], the Tm amounted to 63 °C.

Turning to GGTTCAGAAATGAACC ((((((....)))))), the folding enthalpy in series [1] was -38.8 kcal/mol. In addition, the Tm in series [2] came out at 54.6 °C.

GGTTCAGCGAAAGCTACC (((..(((....)))))): the folding enthalpy in series [1] was -16 kcal/mol. The Tm in series [2] is 32.7 °C.

As to GGTTCAGGAAACTAAACC ((((.((....)).)))), the folding enthalpy in series [1] is -15.3 kcal/mol. In addition, the Tm in series [2] was determined as 28.6 °C.

As for GGTTCCCGAAAGGGACC (((.(((....)))))), the folding enthalpy in series [1] was -23 kcal/mol. For the same sequence, the Tm in series [2] is 59.9 °C.

GGTTCCGAAAGGAAAACC ((((((....)))..))): in series [1], the folding enthalpy was -18.5 kcal/mol. Besides, the Tm in series [2] is 43.6 °C.

For GGTTCCGAAAGGAAACC ((((((....))).))), the folding enthalpy in series [1] is -25.9 kcal/mol. Besides, the Tm in series [2] turned out to be 53.7 °C.

Turning to GGTTCCGAAAGGAAGACC ((((((....)))..))), the folding enthalpy in series [1] was -15.1 kcal/mol. Further, in series [2], the Tm is 42.1 °C.

Turning to GGTTCCGAAAGGACAACC ((((((....)))..))), in series [1], the folding enthalpy is -19.9 kcal/mol. Moreover, in series [2], the Tm came to 36.7 °C.

Turning to GGTTCCGAAAGGACGACC ((((((....)))..))), in series [1], the folding enthalpy is -15.8 kcal/mol. In series [2], the Tm was found to be 37.4 °C.

On to GGTTCCGAAAGGATTACC ((((((....)))..))), for which the folding enthalpy in series [1] is -19.9 kcal/mol. For the same sequence, the Tm in series [2] stood at 34.6 °C.

On to GGTTCCGGAAACGGAGCC ((.((((....)))).)), for which the folding enthalpy in series [1] was -41.6 kcal/mol. In series [2], the Tm was 58.4 °C.

As for GGTTCGCCGAAAGGCACC (((..(((....)))))), in series [1], the folding enthalpy was -8.49 kcal/mol. For the same sequence, the Tm in series [2] stood at 30.1 °C.

On to GGTTCGCGAAAGCGTACC (((.(((....))).))), for which the folding enthalpy in series [1] is -26 kcal/mol. Further, the Tm in series [2] is 56 °C.

As to GGTTCGGAAACGAACC ((((((....)))))), the folding enthalpy in series [1] was -33.2 kcal/mol. Moreover, in series [2], the Tm was 67.3 °C.

Consider GGTTCGGGAAACCAAACC ((((.((....)).)))), for which, in series [1], the folding enthalpy is -30.3 kcal/mol. In addition, the Tm in series [2] turned out to be 40.4 °C.

GGTTCGGGAAACTGAGCC ((.((.(....).)).)): the folding enthalpy in series [1] was -27.1 kcal/mol. In series [2], the Tm came to 39.3 °C.

For GGTTCTGGAAACGGAACC (((((.(....).))))), the folding enthalpy in series [1] is -45 kcal/mol. In addition, the Tm in series [2] amounted to 52.3 °C.

In the case of GGTTCTGGAAACGGAATC (.(((.(....).))).), the folding enthalpy in series [1] was -18.7 kcal/mol. Besides, the Tm in series [2] turned out to be 33 °C.

Regarding GGTTGACCGAAAGGTACC (((..(((....)))))), the folding enthalpy in series [1] is -16.5 kcal/mol. The Tm in series [2] is 36.4 °C.

Regarding GGTTGAGAAATCAACC ((((((....)))))), the folding enthalpy in series [1] was -34 kcal/mol. The Tm in series [2] amounted to 53.3 °C.

GGTTGCGAAAGCAACACC ((((((....)))..))): the folding enthalpy in series [1] is -8.28 kcal/mol. Besides, the Tm in series [2] is 50 °C.

Regarding GGTTGCGAAAGCAAGACC ((((((....)))..))), the folding enthalpy in series [1] was -14.6 kcal/mol. In addition, the Tm in series [2] was 44.2 °C.

Consider GGTTGCGAAAGCACACC ((((((....))).))), for which the folding enthalpy in series [1] was -19.7 kcal/mol. In addition, the Tm in series [2] came out at 53.4 °C.

Turning to GGTTGCGAAAGCACCACC ((((((....)))..))), the folding enthalpy in series [1] was -11.6 kcal/mol. For the same sequence, in series [2], the Tm was found to be 45.1 °C.
